Source: ChEMBL document CHEMBL1151442, “Genetic and phenotypic identification of fusidic acid-resistant mutants with the small-colony-variant phenotype in Staphylococcus aureus” (2007)
Values after ≈ are worked out from the molar mass of the structure shown.

How the values were obtained:
Assay type in all cases: functional
Staphylococcus aureus [1] = assay: Antibacterial activity against fusidic acid-resistant Staphylococcus aureus AH204 harboring deletion of nucleotide 203-231 in rplF gene after 18 to 24 hrs by Etest strip assay
In short: (§1)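 Mutants of lab strain 8325-4 were selected on LA with FA 2 μg/ml for 48 h at 37°C and purified on selective medium. For the MIC, one colony was suspended in 0.9% NaCl to 0.5 McFarland and swabbed onto Mueller-Hinton agar. An Etest strip was applied and plates were incubated at 37°C for 18–24 h until the lawn was evident.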

Staphylococcus aureus [2] = assay: Antibacterial activity against kanamycin-resistant and fusidic acid-susceptible Staphylococcus aureus AH297 harboring Ser660Pro mutation in fusA gene after 18 to 24 hrs by Etest strip assay
In short: (§2)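 Etest MIC: a single colony was suspended in 0.9% NaCl to 0.5 McFarland and swabbed over Mueller-Hinton agar. The strip was applied and plates were incubated at 37°C for 18 to 24 h until an SCV lawn grew.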

Staphylococcus aureus [3] = assay: Antibacterial activity against fusidic acid-resistant Staphylococcus aureus AH193 harboring TAA stop codon at nucleotide 299 in rplF gene after 18 to 24 hrs by Etest strip assay; in short: as §1
Staphylococcus aureus [4] = assay: Antibacterial activity against kanamycin-resistant Staphylococcus aureus AH334 (SCV-6) harboring Thr436Ile mutation in fusA gene after 18 to 24 hrs by Etest strip assay
In short: (§3)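 SCVs of a Rifr 8325-4 derivative were selected on LA with KAN at 8, 16 or 24 μg/ml for 48 h at 37°C. They were purified at the same KAN level and screened on LA plus FA 1 μg/ml.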

Staphylococcus aureus [5] = assay: Antibacterial activity against kanamycin-resistant and fusidic acid-susceptible Staphylococcus aureus AH298 harboring Gly664Val mutation in fusA gene after 18 to 24 hrs by Etest strip assay; in short: as §2
Staphylococcus aureus [6] = assay: Antibacterial activity against kanamycin-resistant Staphylococcus aureus AH352 (SCV-24) harboring -1 frameshift mutation at nucleotide 106 in rplF gene after 18 to 24 hrs by Etest strip assay; in short: as §3
Staphylococcus aureus [7] = assay: Antibacterial activity against kanamycin-resistant Staphylococcus aureus AH384 (SCV-56) harboring -1 frameshift mutation at nucleotide 221 in rplF gene after 18 to 24 hrs by Etest strip assay; in short: as §3
Staphylococcus aureus [8] = assay: Antibacterial activity against kanamycin-resistant and fusidic acid-susceptible Staphylococcus aureus AH420 harboring deletion of nucleotide 72-80 in rplF gene after 18 to 24 hrs by Etest strip assay; in short: as §2
Staphylococcus aureus [9] = assay: Antibacterial activity against stationary-phase rifampin-resistant Staphylococcus aureus 8325-4 culture assessed as number of viable colonies at 24 ug/ ml after 48 hrs
In short: (§4)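 Twenty independent stationary-phase overnight LB cultures of the Rifr 8325-4 derivative were made; 108 cells from each were spread on LA with kanamycin at 8, 16 or 24 μg/ml. Plates were incubated 48 h at 37°C so that slow-growing variants could form visible colonies, and Kanr colonies were counted.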

Staphylococcus aureus [10] = assay: Antibacterial activity against stationary-phase rifampin-resistant Staphylococcus aureus 8325-4 culture assessed as number of viable colonies at 16 ug/ ml after 48 hrs; in short: as §4
Staphylococcus aureus [11] = assay: Antibacterial activity against stationary-phase rifampin-resistant Staphylococcus aureus 8325-4 culture assessed as number of viable colonies at 8 ug/ ml after 48 hrs; in short: as §4

SMILES | MIC (Staphylococcus aureus [1]) [µg/mL] | MIC (Staphylococcus aureus [2]) [µg/mL] | MIC (Staphylococcus aureus [3]) [µg/mL] | MIC (Staphylococcus aureus [4]) [µg/mL] | MIC (Staphylococcus aureus [5]) [µg/mL] | MIC (Staphylococcus aureus [6]) [µg/mL] | MIC (Staphylococcus aureus [7]) [µg/mL] | MIC (Staphylococcus aureus [8]) [µg/mL] | Activity (Staphylococcus aureus [9]) | Activity (Staphylococcus aureus [10]) | Activity (Staphylococcus aureus [11])
CC(=O)O[C@H]1C[C@@]2(C)[C@@H](C[C@@H](O)[C@H]3[C@@]4(C)CC[C@@H](O)[C@@H](C)[C@@H]4CC[C@@]32C)/C1=C(\CCC=C(C)C)C(=O)O [FUSIDIC ACID] | 4 (≈ 7.74 µM) | 2 (≈ 3.87 µM) | 4 (≈ 7.74 µM) | 48 (≈ 92.9 µM) | 6 (≈ 11.6 µM) | 4 | 24 | 12 (≈ 23.2 µM) |  |  | 
NC[C@H]1O[C@H](O[C@H]2[C@H](O)[C@@H](O[C@H]3O[C@H](CO)[C@@H](O)[C@H](N)[C@H]3O)[C@H](N)C[C@@H]2N)[C@H](O)[C@@H](O)[C@@H]1O [KANAMYCIN] | 8 (≈ 16.5 µM) | 24 (≈ 49.5 µM) | 8 (≈ 16.5 µM) | 128 (≈ 264 µM) | 32 (≈ 66 µM) | 6 | 128 | 256 (≈ 528 µM) | 30 | 200 | 1000
CN[C@@H]1[C@H](O[C@H]2[C@H](O[C@H]3[C@H](O)[C@@H](O)[C@H](N=C(N)N)[C@@H](O)[C@@H]3N=C(N)N)O[C@@H](C)[C@]2(O)C=O)O[C@@H](CO)[C@H](O)[C@H]1O [STREPTOMYCIN] | 24 (≈ 41.3 µM) |  | 24 (≈ 41.3 µM) | 192 (≈ 330 µM) | 6 (≈ 10.3 µM) | 24 | 256 | 256 (≈ 440 µM) |  |  | 
